Measurements as given in paper PMC11881275 (Malaria Journal, 2025).
“Also recorded” adds a separate entry of the source.

Legend:
[1] = in silico predictions ref 77; cited from earlier work
[2] = Cytotoxic activity via the MTT method; format: cell-based, human; details: human, HepG2 cells
[3] = tested on: human hepatocellular carcinoma cell line (HepG2); test: Cytotoxic activity via the MTT method; format: cell-based; details: highest concentration tested 500 µM
[4] = tested on: P. falciparum NF54 gametocytes (stages IV, V); test: Exflagellation-blocking bioassay; format: cell-based, Plasmodium falciparum; details: 1 µM; ≥ 75% high, 25 to 75% average, below 25% inactive
Procedure, shortened: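 Stage IV–V gametocytes were first checked for exflagellation (≥30 exflagellating microgametocytes per 1000 RBC). They were then exposed for 48 h to test compound at 1 µM in triplicate, with DMSO ≤0.5% and DHA 1 µM as controls. Exflagellation was induced in ookinete medium containing xanthurenic acid, 20 min at 24 °C, and counted by microscopy at 1000×. Inhibition ≥75% was classed active.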

P. falciparum W2 clone = test: In vitro antimalarial activity via the SYBR Green I assay; format: cell-based, Plasmodium falciparum
Procedure, shortened: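 Sorbitol-synchronized parasites in human O+ erythrocytes (0.5% parasitaemia, 2% haematocrit) received twofold dilutions of test compound, 1.56–200 µM final, in triplicate; artemisinin 170 nM was the control. Incubation was 72 h at 37 °C under 5% CO2/5% O2/90% N2. Cells were lysed in Tris/EDTA/saponin/Triton buffer with SYBR Green I, 30 min at 24 °C in the dark; ex 485/em 590 nm, uninfected-RBC blank subtracted. SI = HepG2 CC50 (MTT, 72 h) ÷ IC50.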

OC(c1cc(C(F)(F)F)nc2c(C(F)(F)F)cccc12)C1CCCCN1 (stereo not drawn) [mefloquine]
Plasma protein binding [1]: high plasm protein binding

CC(=O)OCc1cn(-c2n[nH]c(C(F)(F)F)n2)nn1 [Compound 14d, (1-(5-(trifluoromethyl)-1H-1,2,4-triazol-3-yl)-1H-1,2,3-triazol-4-yl)methyl acetate]
CC50 at 72 h [2]: ≥ 500 µM
viability at 72 h, 500 µM [2]: 93.4%
Cytotoxicity to HepG2 cells (in words) [3]: non-cytotoxic; also recorded: no cytotoxicity
Potential to block malaria transmission (classification) [4]: high potential to block malaria transmission; also recorded: strong potential to block malaria transmission

CC(=O)OCc1cn(-c2n[nH]c(C)n2)nn1 [Compound 13d, (1-(5-methyl-1H-1,2,4-triazol-3-yl)-1H-1,2,3-triazol-4-yl)methyl acetate]
CC50 at 72 h [2]: ≥ 500 µM
viability at 72 h, 500 µM [2]: 80%
Cytotoxicity to HepG2 cells (in words) [3]: non-cytotoxic; also recorded: no cytotoxicity

COc1cc(NC(C)CCCN)c2ncccc2c1 (stereo not drawn) [primaquine]
Plasma protein binding [1]: high plasm protein binding

C[C@@H]1CC[C@H]2[C@@H](C)C(=O)O[C@@H]3O[C@@]4(C)CC[C@@H]1[C@]32OO4 [Artemisinin]
SI (selectivity index) (P. falciparum W2 clone; CC50 HepG2 divided by IC50 W2): ≥ 23,809
IC50 (P. falciparum W2 clone; Plasmodium falciparum, W2, 72 h, read-out: IC50 W2): 0.021 ± 0.004 µM
CC50 at 72 h [2]: ≥ 500 µM
viability at 72 h, 500 µM [2]: 100%
Plasma protein binding [1]: high plasm protein binding

CCN(CC)CCCC(C)Nc1ccnc2cc(Cl)ccc12 (stereo not drawn) [chloroquine]
Plasma protein binding [1]: high plasm protein binding
